Source: ChEMBL document CHEMBL4706565, “Anti-glioma effects of 2-aminothiophene-3-carboxamide derivatives, ANO1 channel blockers” (Eur J Med Chem, 2020)
pIC50: −log10 of the molar value. Calls of active or inactive are those of the source. The calls are words filed in the database; no cut-off is given here.

Key:
Anoctamin-2 = target: T1, Anoctamin-2 (Mus musculus, UniProt Q8CFW1); test: Inhibition of GFP-fused mouse ANO2 channel expressed in HEK293A cells assessed as inhibition of channel current amplitude at membrane potential of +80 mV by patch clamp electrophysiology assay; format: cell-based, HEK293-A
T1 sequence (Q8CFW1 whole entry): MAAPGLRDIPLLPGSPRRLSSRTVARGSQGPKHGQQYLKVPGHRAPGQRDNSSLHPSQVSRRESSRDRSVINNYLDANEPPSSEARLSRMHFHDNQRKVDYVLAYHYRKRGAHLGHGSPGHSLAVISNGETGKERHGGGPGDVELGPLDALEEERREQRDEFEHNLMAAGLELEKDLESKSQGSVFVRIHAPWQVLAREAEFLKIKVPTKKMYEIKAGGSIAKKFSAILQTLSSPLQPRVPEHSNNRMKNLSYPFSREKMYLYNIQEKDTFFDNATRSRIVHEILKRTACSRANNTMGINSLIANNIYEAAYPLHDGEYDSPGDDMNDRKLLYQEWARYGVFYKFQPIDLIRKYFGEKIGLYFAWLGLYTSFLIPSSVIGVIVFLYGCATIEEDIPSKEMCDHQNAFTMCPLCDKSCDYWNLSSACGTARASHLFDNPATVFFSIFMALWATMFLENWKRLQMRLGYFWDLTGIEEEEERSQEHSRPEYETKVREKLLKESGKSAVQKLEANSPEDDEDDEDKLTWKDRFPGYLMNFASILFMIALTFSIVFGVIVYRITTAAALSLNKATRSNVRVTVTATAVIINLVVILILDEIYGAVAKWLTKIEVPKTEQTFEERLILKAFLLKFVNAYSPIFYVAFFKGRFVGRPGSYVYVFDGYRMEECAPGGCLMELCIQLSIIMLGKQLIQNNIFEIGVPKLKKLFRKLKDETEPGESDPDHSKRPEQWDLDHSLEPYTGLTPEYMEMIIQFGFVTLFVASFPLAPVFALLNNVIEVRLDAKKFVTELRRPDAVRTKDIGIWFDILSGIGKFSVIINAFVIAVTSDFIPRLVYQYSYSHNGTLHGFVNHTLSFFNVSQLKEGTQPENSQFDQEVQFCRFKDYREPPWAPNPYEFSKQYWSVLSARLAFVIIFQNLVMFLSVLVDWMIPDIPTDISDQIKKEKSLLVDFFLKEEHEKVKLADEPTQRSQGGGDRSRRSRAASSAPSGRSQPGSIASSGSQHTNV
Procedure, shortened: (§1)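 Whole-cell recording at room temperature in HEK293A cells transfected with GFP-mANO1, GFP-mANO2 or GFP-mTTYH1. 1 s ramps from +80 to -80 mV, holding potential -10 mV. For ANO1/ANO2: pipette CsCl 146 mM with Ca-EGTA-NMDG, pH 7.3; bath NaCl-based, pH 7.3. For TTYH1: Tris-aspartate pipette (pH 7.2) and Tris-HCl bath (pH 7.4), with […] and BaCl2 added to block K+ channels, and hypotonic (220 mOsm/kg) bath. Washout recordings assessed reversibility.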

[1] = target: T2, Anoctamin-1 (Mus musculus) (UniProt Q8BHY3); test: Irreversible inhibition of GFP-fused mouse ANO1 channel expressed in HEK293A cells assessed as inhibition of channel current amplitude at 10 uM at membrane potential of +80 mV measured after drug wash-out by patch clamp electrophysiology assay; format: cell-based; details: HEK293-A; procedure, shortened: as §1
T2 sequence (whole entry): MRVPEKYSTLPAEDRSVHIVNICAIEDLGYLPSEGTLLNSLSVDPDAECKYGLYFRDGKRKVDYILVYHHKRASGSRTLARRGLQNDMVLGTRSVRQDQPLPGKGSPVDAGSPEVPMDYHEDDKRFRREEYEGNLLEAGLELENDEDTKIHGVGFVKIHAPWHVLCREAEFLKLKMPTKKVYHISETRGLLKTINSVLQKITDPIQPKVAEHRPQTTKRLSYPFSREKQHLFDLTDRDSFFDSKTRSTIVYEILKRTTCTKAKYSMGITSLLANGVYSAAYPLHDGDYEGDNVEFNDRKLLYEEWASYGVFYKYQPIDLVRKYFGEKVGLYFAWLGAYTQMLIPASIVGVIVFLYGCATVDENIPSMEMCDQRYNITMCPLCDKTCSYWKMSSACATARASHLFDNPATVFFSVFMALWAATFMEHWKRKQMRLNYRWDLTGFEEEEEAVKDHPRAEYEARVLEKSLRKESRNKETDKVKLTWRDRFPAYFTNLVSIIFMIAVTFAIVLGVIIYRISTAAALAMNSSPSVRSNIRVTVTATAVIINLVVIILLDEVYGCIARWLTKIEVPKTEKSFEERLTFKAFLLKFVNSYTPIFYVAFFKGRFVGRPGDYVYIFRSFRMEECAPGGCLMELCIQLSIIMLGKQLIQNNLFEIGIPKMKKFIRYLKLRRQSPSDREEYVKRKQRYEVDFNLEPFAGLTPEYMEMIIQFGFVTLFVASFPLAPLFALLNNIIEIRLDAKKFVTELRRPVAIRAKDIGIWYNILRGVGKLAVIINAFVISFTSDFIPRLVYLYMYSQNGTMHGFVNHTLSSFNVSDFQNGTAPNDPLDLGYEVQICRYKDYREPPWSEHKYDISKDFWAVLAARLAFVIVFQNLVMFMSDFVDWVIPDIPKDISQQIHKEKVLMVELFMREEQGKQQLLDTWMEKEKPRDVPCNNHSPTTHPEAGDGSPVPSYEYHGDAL

U-251 [2] = test: Antiproliferative activity against human U251 cells overexpressing ANO1 assessed as reduction in cell viability in presence of temozolomide measured after 72 hrs by Celltiter-glo assay; format: functional
U-251 [3] = test: Synergistic antiproliferative activity against human U251 cells assessed as combination index at compound:temozolomide concentration ratio of 1:1 in presence of temozolomide by Chou-Talalay method; format: functional
Procedure, shortened: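 U251 proliferation measured with CellTiter-Glo across full titrations of an ANO1 inhibitor combined with temozolomide. Combination index calculated by the Chou-Talalay method.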

[4] = target: T2, Anoctamin-1 (Mus musculus); test: Reversible inhibition of GFP-fused mouse ANO1 channel expressed in HEK293A cells assessed as channel current amplitude at 10 uM at membrane potential of +80 mV measured after drug wash-out by patch clamp electrophysiology assay; format: cell-based; set-up: scale not given: the % may be the effect or the level left; details: HEK293-A; procedure, shortened: as §1

SMILES | pIC50 (Anoctamin-2) | inhibition [1] | GI50 (U-251 [2]) [µM] | CI (U-251 [3]) | Activity [4] [%]
NC(=O)c1c(NC(=S)NC(=O)c2ccc(Cl)cc2)sc2c1CCC2 | 5.13 | Active | – | – | –
CC(C)(C)C(=O)Nc1sc2c(c1C(N)=O)CCC(C(C)(C)C)C2 (stereo unspecified) | 4.81 | – | 5.32 | 0.63 | 85.8
